ChEMBL document CHEMBL1134845, “Syntheses and biological activities of a novel group of steroidal derived inhibitors for human Cdc25A protein phosphatase” (J Med Chem, 2001)

Experiments:
[1] = system: HT-29; assay: Growth inhibitory activity was determined against HT-29 cancer cell line colon cancer; type: functional, Homo sapiens
Procedure, shortened: (§1)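 NCI 60 human tumour cell line screen run at the National Cancer Institute. Cell growth and viability read with the protein stain sulforhodamine B, which binds basic amino acids of cells left attached after washing. […] MG MID is the mean GI50 calculated over all panels.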

[2] = system: OVCAR-3; assay: Growth inhibitory activity was determined against OVCAR-3 cancer cell line of Ovarian cancer; type: functional; details: Homo sapiens; procedure, shortened: as §1
[3] = system: SN12C; assay: Growth inhibitory activity was determined against SN12C cancer cell line of renal cancer; type: functional; details: Homo sapiens; procedure, shortened: as §1
[4] = system: NCI-H23; assay: Growth inhibitory activity was determined against NCI-H23 cancer cell line of non-small cell lung cancer; type: functional, Homo sapiens; procedure, shortened: as §1
[5] = system: OVCAR-8; assay: Growth inhibitory activity was determined against OVCAR-8 cancer cell line of Ovarian cancer; type: functional; details: Homo sapiens; procedure, shortened: as §1
[6] = system: LOX IMVI; assay: Growth inhibitory activity was determined against LOX IMVI cancer cell line of melanoma; type: functional, Homo sapiens; procedure, shortened: as §1
[7] = system: NCI/ADR-RES; assay: Growth inhibitory activity was determined against NCI/ADR-RES cancer cell line of Breast cancer; type: functional, Homo sapiens; procedure, shortened: as §1
[8] = system: U-251; assay: Growth inhibitory activity was determined against U-251 cancer cell line of CNS cancer; type: functional; details: Homo sapiens; procedure, shortened: as §1
[9] = system: COLO 205; assay: Growth inhibitory activity was determined against COLO 205 cancer cell line colon cancer; type: functional, Homo sapiens; procedure, shortened: as §1
[10] = molecular target: Receptor-type tyrosine-protein phosphatase C, CD45 (Homo sapiens) (UniProt P08575); assay: Inhibitory activity tested against human CD45 (receptor-type tyrosine-protein phosphatase C)
[11] = system: PC-3; assay: Growth inhibitory activity PC-3 cancer cell line of Prostate cancer; type: functional; details: Homo sapiens; procedure, shortened: as §1
[12] = system: UO-31; assay: Growth inhibitory activity was determined against UO-31 cancer cell line of renal cancer; type: functional; details: Homo sapiens; procedure, shortened: as §1
[13] = system: A549; assay: Growth inhibitory activity was determined against A549/ATCC cancer cell line of non-small cell lung cancer; type: functional, Homo sapiens; procedure, shortened: as §1
[14] = system: 786-0; assay: Growth inhibitory activity was determined against 786-0 cancer cell line of renal cancer; type: functional; details: Homo sapiens; procedure, shortened: as §1
[15] = molecular target: T1, M-phase inducer phosphatase 1 (Homo sapiens, UniProt P30304); assay: Inhibitory activity tested against cell division cycle 25A (assay using fluorescein diphosphate (FDP) as substrate)
T1 sequence (P30304 whole entry): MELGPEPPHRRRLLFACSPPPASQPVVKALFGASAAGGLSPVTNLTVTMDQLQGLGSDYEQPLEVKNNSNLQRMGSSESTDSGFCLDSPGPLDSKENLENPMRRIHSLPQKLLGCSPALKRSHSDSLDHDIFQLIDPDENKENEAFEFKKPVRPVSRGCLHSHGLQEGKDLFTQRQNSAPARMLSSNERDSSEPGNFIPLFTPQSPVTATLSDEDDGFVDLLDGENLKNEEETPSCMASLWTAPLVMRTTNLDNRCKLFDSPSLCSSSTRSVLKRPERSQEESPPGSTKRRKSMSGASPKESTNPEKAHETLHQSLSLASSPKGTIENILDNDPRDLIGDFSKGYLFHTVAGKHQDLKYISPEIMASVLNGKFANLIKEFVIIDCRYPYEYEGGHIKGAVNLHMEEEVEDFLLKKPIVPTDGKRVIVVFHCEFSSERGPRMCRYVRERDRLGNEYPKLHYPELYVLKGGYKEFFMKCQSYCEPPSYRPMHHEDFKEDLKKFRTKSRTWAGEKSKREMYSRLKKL
Procedure, shortened: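 Recombinant human GST-Cdc25A fusion protein, each batch calibrated so that FDP was dephosphorylated linearly over 20 min. Fluorescein diphosphate was the substrate. Reactions ran 15 min at 25 °C in the dark and were stopped with sodium orthovanadate. IC50 came from at least two independent runs, each in triplicate.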

[16] = system: SK-MEL-5; assay: Growth inhibitory activity was determined against SK-MEL-5 cancer cell line of melanoma; type: functional, Homo sapiens; procedure, shortened: as §1
[17] = system: SF-539; assay: Growth inhibitory activity was determined against SF-539 cancer cell line of CNS cancer; type: functional; details: Homo sapiens; procedure, shortened: as §1
[18] = molecular target: T2, Receptor-type tyrosine-protein phosphatase C (Homo sapiens, UniProt P08575); assay: Inhibitory activity tested against Human CD45 Phosphatase (assay using p-nitrophenyl phosphate (pNPP) as substrate)
T2 sequence (P08575 whole entry): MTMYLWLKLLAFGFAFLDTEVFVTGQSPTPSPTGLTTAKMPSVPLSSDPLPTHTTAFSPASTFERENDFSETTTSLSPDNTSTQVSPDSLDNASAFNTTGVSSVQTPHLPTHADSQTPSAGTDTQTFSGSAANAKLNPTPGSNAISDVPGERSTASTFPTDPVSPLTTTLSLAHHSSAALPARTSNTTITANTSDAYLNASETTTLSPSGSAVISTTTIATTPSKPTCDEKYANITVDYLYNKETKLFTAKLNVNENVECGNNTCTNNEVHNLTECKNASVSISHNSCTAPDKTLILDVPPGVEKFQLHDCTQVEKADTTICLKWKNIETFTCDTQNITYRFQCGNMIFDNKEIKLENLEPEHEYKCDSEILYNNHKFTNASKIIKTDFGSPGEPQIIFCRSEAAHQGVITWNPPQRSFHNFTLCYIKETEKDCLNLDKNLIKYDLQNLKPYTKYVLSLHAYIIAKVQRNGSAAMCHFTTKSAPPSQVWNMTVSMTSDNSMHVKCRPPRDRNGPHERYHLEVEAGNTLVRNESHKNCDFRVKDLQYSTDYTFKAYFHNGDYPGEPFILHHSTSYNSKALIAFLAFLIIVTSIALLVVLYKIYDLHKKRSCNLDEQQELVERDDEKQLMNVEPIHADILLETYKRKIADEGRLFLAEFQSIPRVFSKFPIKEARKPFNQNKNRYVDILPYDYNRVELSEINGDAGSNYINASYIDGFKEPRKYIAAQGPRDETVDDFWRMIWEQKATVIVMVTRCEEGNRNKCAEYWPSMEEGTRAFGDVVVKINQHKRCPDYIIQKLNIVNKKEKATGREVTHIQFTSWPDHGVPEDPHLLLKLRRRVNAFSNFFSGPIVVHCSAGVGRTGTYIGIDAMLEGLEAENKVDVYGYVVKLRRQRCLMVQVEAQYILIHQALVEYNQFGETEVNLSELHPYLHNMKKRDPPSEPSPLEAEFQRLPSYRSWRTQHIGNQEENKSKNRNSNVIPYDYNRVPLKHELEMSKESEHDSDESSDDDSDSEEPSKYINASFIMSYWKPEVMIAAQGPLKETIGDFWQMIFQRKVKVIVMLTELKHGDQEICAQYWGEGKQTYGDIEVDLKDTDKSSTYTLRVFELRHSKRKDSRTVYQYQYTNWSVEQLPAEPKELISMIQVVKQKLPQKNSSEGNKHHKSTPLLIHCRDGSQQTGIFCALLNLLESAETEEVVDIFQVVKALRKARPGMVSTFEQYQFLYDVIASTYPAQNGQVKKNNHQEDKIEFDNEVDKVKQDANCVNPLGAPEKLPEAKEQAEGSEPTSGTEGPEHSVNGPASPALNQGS

[19] = system: BT-549 (Homo sapiens); assay: Growth inhibitory activity was determined against BT-549 cancer cell line of Breast cancer
[20] = system: T47D; assay: Growth inhibitory activity was determined against T-47D cancer cell line of Breast cancer; type: functional, Homo sapiens; procedure, shortened: as §1
[21] = system: HCC 2998; assay: Growth inhibitory activity was determined against HCC2998 cancer cell line colon cancer; type: functional, Homo sapiens; procedure, shortened: as §1

GI50 [1]: 5.18 µM
GI50 [2]: 5.19 µM
GI50 [4]: 5.85 µM
GI50 [5]: 8.02 µM
GI50 [8]: 4.35 µM
GI50 [9]: 5.55 µM
IC50 [10]: 8.6 µM
GI50 [11]: 6.88 µM
GI50 [13]: 4.35 µM
GI50 [14]: 7.18 µM
IC50 [15]: 1.9 µM
GI50 [16]: 7.71 µM
IC50 [18]: 8.6 µM
GI50 [19]: 6.2 µM
GI50 [20]: 9.27 µM
GI50 [21]: 4.77 µM
SMILES: CC(C)CCCC(C)[C@H]1CC[C@H]2[C@H](CC(=O)O)[C@@H](C(C)CCCCC#N)CC[C@]12C (stereo in doubt; 22)
GI50 [3]: 6.46 µM
GI50 [6]: 4.69 µM
GI50 [7]: 8.2 µM
GI50 [12]: 8.74 µM
GI50 [17]: 5.01 µM
